The results in this text go back to ChEMBL document CHEMBL4411315, “Discovery of Novel Dual Histone Deacetylase and Mammalian Target of Rapamycin Target Inhibitors as a Promising Strategy for Cancer Therapy” (J Med Chem, 2019).

The source made the active and inactive calls. The calls are words filed in the database; no cut-off is given here.

For data set [1], the system named is MV4-11. Briefly: Induction of apoptosis in human MV4-11 cells assessed as early apoptotic cells at 0.3 uM after 48 hrs in presence of 1 uM SAHA by Annexin V-FITC/propidium iodide staining-based flow cytometric analysis (reference value: 10.7%). Format: functional. Background: A flow cytometer gives signals particle by particle.
In data set [2] the target is T1, Serine/threonine-protein kinase mTOR (Homo sapiens, UniProt P42345). Conditions: MV4-11, 10 uM.
The test system of data set [3] is MM1.S. Briefly: Induction of apoptosis in human MM1S cells assessed as early apoptotic cells at 0.3 uM after 48 hrs in presence of 1 uM SAHA by Annexin V-FITC/propidium iodide staining-based flow cytometric analysis (reference value: 0.38%). The format is functional.
The subject of data set [4] is MV4-11. Briefly: Induction of apoptosis in human MV4-11 cells assessed as necrotic cells at 0.3 uM after 48 hrs in presence of 1 uM SAHA by Annexin V-FITC/propidium iodide staining-based flow cytometric analysis (reference value: 0.17%). The format is functional.
Data set [5] deals with MM1.S. Briefly: Induction of apoptosis in human MM1S cells assessed as early apoptotic cells at 1 uM after 48 hrs by Annexin V-FITC/propidium iodide staining-based flow cytometric analysis (reference value: 0.38%). The format is functional.
The next data set has as its system OCI-AML2. In words: Antiproliferative activity against human OCI-AML2 cells after 72 hrs by MTT assay. Format: functional, cell-based. Conditions: OCI-AML2, 72 h.
Data set [6] has as its system MM1.S. Briefly: Induction of apoptosis in human MM1S cells assessed as viable cells at 0.3 uM after 48 hrs in presence of 1 uM SAHA by Annexin V-FITC/propidium iodide staining-based flow cytometric analysis (reference value: 98.9%). The format is functional.
The subject of data set [7] is MM1.S. Briefly: Induction of apoptosis in human MM1S cells assessed as late apoptotic cells at 1 uM after 48 hrs by Annexin V-FITC/propidium iodide staining-based flow cytometric analysis (reference value: 0.42%). Format: functional.
Data set [8] has as its system MM1.S. In words: Induction of apoptosis in human MM1S cells assessed as necrotic cells at 1 uM after 48 hrs by Annexin V-FITC/propidium iodide staining-based flow cytometric analysis (reference value: 0.32%). Format: functional.
The test system of data set [9] is MV4-11. In words: Induction of apoptosis in human MV4-11 cells assessed as late apoptotic cells at 1 uM after 48 hrs by Annexin V-FITC/propidium iodide staining-based flow cytometric analysis (reference value: 5.03%). Format: functional.
Data set [10] deals with MV4-11. In words: Induction of apoptosis in human MV4-11 cells assessed as viable cells at 1 uM after 48 hrs by Annexin V-FITC/propidium iodide staining-based flow cytometric analysis (reference value: 84.1%). The format is functional. Conditions: Homo sapiens, MV4-11, 48 h; read-out: Activity.
Data set [11] deals with MV4-11. Briefly: Induction of apoptosis in human MV4-11 cells assessed as early apoptotic cells at 1 uM after 48 hrs by Annexin V-FITC/propidium iodide staining-based flow cytometric analysis (reference value: 10.7%). Format: functional.
In a further data set the test system is OCI-AML-3. In words: Antiproliferative activity against human OCI-AML3 cells after 72 hrs by MTT assay. Format: functional, cell-based. Conditions: OCI-AML-3, 72 h.
Data set [12] has as its target T1, Serine/threonine-protein kinase mTOR. Conditions: MV4-11, 1 to 10 uM.
Data set [13] concerns MV4-11. Briefly: Induction of apoptosis in human MV4-11 cells assessed as viable cells at 0.3 uM after 48 hrs in presence of 1 uM SAHA by Annexin V-FITC/propidium iodide staining-based flow cytometric analysis (reference value: 84.1%). Format: functional.
Data set [14] concerns MM1.S. Briefly: Induction of apoptosis in human MM1S cells assessed as viable cells at 1 uM after 48 hrs by Annexin V-FITC/propidium iodide staining-based flow cytometric analysis (reference value: 98.9%). As to conditions: Homo sapiens, MM1.S, 48 h; read-out: Activity. The format is functional.
For data set [15], the system named is MV4-11. Briefly: Antiproliferative activity against human MV4-11 cells after 72 hrs by MTT assay. Conditions: MV4-11, 72 h. Format: functional, cell-based. On the technique in general: Tetrazolium assays rely on reduction of a dye to a coloured formazan, in cell work by metabolically active cells.
Data set [16] has as its target T1, Serine/threonine-protein kinase mTOR. As to conditions: MV4-11, 1 to 10 uM. The source holds these as a separate data set.
Data set [17] concerns MM1.S. Briefly: Antitumor activity against human MM1S cells xenografted in NOD/SCID mouse assessed as tumor growth inhibition at 25 mg/kg, po qd administered for 10 days and measured every 2 days post last dose in presence of 50 mg/kg SAHA by caliper method relative to control.
Data set [18] in a line: Toxicity against NOD/SCID mouse xenografted with human MM1S cells assessed as mouse survival at 25 mg/kg, po qd administered for 10 days co-treated with 50 mg/kg SAHA. The format is organism-based. Conditions: in vivo, 240 h. In outline: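 MM1S s.c. xenograft: 10^7 cells in serum-free RPMI 1640, right flank, female NOD/SCID mice aged 5-6 weeks, randomised at 100-200 mm3 (n=6 per group). Oral daily dosing used physiological saline with 2.5% DMSO and 10% cyclodextrin, pH 9; the combination was given as a suspension. Caliper measurements were taken every 2 days. Survivors were counted.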

For data set [19], the system named is MV4-11. Briefly: Induction of apoptosis in human MV4-11 cells assessed as necrotic cells at 1 uM after 48 hrs by Annexin V-FITC/propidium iodide staining-based flow cytometric analysis (reference value: 0.17%). The format is functional.
Data set [20] deals with MV4-11. In words: Induction of apoptosis in human MV4-11 cells assessed as late apoptotic cells at 0.3 uM after 48 hrs in presence of 1 uM SAHA by Annexin V-FITC/propidium iodide staining-based flow cytometric analysis (reference value: 5.03%). The format is functional.
Data set [21] concerns MM1.S. Briefly: Induction of apoptosis in human MM1S cells assessed as late apoptotic cells at 0.3 uM after 48 hrs in presence of 1 uM SAHA by Annexin V-FITC/propidium iodide staining-based flow cytometric analysis (reference value: 0.42%). The format is functional.
Data set [22] has as its system MM1.S. Briefly: Induction of apoptosis in human MM1S cells assessed as necrotic cells at 0.3 uM after 48 hrs in presence of 1 uM SAHA by Annexin V-FITC/propidium iodide staining-based flow cytometric analysis (reference value: 0.32%). Format: functional.

As usually defined, the IC50 is the midpoint of a concentration-inhibition curve. Read a low IC50 as inhibition by little substance. As a reminder, the TGI is how far tumour growth fell short of that in controls. In the case of `CO[C@H]1C[C@@H]2CC[C@@H](C)[C@@](O)(O2)C(=O)C(=O)N2CCCC[C@H]2C(=O)O[C@H]([C@H](C)C[C@@H]2CC[C@@H](O)[C@H](OC)C2)CC(=O)[C@H](C)/C=C(\C)[C@@H](O)[C@@H](OC)C(=O)[C@H](C)C[C@H](C)/C=C/C=C/C=C/1C` [SIROLIMUS], the Activity was determined as 37% in the data set with MV4-11 [1]; 15% in the data set with MM1.S [3]; 3.48% with MV4-11 [4]; 0.45% in the data set on MM1.S [5]; 53.6% in the data set with MM1.S [6]; 2.81% with MM1.S [7]. The Activity is 0.47% with MM1.S [8]; 5.77% in the data set with MV4-11 [9]; 15.3% in the data set with MV4-11 [11]; 17.1% in the data set with MV4-11 [13]; “Non-Toxic” in data set [18]; 0.6% in the data set on MV4-11 [19]. Besides, the Activity is given as 42.4% in the data set with MV4-11 [20], 29.7% with MM1.S [21] and 1.74% in the data set with MM1.S [22]. Further, the inhibition entry in data set [2], in [12] and in data set [16] was “Active” each time. In addition, the IC50 with OCI-AML2, with OCI-AML-3 and in the data set with MV4-11 [15] was more than 500 nM throughout. Also, the viability at 1 µM in the data set with MV4-11 [10] was 78.3%; in the data set on MM1.S [14], 96.3%. Further, the TGI with MM1.S [17] came out at 73.8%.
